Reference: ChEMBL document CHEMBL1128218, “New alpha-thiol dipeptide dual inhibitors of angiotensin-I converting enzyme and neutral endopeptidase EC 3.4.24.11” (J Med Chem, 1995)

Columns and labels:
[1] = target: T1, Angiotensin-converting enzyme (Oryctolagus cuniculus, UniProt P12822); assay: Evaluation of in vitro inhibitory activity against Angiotensin I converting enzyme
T1 sequence (P12822 whole entry): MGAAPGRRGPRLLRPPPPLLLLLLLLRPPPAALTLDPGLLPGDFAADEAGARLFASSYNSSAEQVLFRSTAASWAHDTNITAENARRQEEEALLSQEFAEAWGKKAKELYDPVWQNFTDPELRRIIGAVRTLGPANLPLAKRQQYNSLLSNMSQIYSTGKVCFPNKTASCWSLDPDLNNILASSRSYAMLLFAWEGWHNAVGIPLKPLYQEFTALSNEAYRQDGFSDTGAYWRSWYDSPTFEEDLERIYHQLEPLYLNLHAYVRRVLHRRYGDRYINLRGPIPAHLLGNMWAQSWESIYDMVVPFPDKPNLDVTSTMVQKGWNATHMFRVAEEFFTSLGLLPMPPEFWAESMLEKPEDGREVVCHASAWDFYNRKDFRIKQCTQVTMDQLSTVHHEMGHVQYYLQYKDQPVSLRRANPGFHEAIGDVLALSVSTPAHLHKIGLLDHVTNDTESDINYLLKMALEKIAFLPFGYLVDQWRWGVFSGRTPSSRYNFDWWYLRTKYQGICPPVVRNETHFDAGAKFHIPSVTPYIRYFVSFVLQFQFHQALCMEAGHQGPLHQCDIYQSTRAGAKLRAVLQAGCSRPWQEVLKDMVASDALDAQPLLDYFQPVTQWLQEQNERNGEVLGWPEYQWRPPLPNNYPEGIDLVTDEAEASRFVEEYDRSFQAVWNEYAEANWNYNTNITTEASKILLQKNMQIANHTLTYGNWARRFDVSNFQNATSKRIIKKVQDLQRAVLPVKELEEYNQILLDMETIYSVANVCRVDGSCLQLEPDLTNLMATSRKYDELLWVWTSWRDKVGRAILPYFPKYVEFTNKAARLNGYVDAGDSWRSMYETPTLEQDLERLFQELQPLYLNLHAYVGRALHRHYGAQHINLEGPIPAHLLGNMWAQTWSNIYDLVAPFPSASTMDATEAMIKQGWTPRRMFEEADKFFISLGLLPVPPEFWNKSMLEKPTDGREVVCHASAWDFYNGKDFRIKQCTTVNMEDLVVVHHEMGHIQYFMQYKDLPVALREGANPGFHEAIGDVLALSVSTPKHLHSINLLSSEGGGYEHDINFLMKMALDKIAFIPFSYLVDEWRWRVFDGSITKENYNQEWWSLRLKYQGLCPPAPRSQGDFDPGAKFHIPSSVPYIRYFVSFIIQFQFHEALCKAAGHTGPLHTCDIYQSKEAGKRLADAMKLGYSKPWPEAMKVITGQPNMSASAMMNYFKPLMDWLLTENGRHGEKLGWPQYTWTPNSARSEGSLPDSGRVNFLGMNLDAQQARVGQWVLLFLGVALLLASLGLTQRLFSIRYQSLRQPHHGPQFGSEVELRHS
Procedure, shortened: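 Rabbit lung ACE in 300 mM NaCl, 100 mM KH2PO4 (pH 8.3). Enzyme and drug mixed, then hippurylhistidylleucine (2 mg/mL stock) added and incubated 75 min at room temperature. Stopped with 1 N NaOH, o-phthalaldehyde added for 10 min at 25 °C, acidified with HCl, OD read at 360 nm.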

Neprilysin = target: T2, Neprilysin (Rattus norvegicus, UniProt P07861); assay: Evaluation of in vitro inhibitory activity against Neutral endopeptidase
T2 sequence (P07861 whole entry): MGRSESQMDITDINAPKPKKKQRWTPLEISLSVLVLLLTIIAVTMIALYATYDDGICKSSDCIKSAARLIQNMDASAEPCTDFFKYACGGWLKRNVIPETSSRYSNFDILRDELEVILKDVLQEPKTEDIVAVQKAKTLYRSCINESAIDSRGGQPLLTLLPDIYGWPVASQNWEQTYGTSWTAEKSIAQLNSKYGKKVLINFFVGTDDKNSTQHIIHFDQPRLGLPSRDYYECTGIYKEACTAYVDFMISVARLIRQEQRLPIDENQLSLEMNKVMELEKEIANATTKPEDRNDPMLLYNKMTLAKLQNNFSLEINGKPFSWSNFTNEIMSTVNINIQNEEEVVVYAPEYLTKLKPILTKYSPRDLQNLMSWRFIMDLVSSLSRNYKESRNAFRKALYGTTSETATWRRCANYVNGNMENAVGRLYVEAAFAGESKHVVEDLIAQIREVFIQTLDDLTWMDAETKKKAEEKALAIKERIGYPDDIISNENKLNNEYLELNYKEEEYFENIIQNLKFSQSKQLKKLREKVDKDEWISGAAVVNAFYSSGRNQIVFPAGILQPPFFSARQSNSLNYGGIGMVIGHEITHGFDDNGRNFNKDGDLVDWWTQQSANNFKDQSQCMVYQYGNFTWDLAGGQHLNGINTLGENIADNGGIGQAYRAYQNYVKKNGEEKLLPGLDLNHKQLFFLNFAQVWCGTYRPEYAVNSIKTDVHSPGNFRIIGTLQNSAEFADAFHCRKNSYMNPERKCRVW
Procedure, shortened: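 Rat kidney cortex membrane homogenate (4.2 μg protein) preincubated 10 min at 25 °C with increasing inhibitor concentrations. Then 500 μM GAAP (final) in 50 mM Tris pH 7.4 with leucine aminopeptidase M, 25 min at 25 °C. Done in duplicate; IC50 from curves of seven points near the IC50.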

[2] = target: T3, Angiotensin-converting enzyme (Rattus norvegicus) (UniProt P47820); assay: Evaluation of plasma inhibition of Angiotensin I converting enzyme activity in conscious rat 1 hour after intravenous administration at a dose of 10 mg/kg; format: functional, organism-based; parameters: dose 10 mg/kg
T3 sequence (whole entry): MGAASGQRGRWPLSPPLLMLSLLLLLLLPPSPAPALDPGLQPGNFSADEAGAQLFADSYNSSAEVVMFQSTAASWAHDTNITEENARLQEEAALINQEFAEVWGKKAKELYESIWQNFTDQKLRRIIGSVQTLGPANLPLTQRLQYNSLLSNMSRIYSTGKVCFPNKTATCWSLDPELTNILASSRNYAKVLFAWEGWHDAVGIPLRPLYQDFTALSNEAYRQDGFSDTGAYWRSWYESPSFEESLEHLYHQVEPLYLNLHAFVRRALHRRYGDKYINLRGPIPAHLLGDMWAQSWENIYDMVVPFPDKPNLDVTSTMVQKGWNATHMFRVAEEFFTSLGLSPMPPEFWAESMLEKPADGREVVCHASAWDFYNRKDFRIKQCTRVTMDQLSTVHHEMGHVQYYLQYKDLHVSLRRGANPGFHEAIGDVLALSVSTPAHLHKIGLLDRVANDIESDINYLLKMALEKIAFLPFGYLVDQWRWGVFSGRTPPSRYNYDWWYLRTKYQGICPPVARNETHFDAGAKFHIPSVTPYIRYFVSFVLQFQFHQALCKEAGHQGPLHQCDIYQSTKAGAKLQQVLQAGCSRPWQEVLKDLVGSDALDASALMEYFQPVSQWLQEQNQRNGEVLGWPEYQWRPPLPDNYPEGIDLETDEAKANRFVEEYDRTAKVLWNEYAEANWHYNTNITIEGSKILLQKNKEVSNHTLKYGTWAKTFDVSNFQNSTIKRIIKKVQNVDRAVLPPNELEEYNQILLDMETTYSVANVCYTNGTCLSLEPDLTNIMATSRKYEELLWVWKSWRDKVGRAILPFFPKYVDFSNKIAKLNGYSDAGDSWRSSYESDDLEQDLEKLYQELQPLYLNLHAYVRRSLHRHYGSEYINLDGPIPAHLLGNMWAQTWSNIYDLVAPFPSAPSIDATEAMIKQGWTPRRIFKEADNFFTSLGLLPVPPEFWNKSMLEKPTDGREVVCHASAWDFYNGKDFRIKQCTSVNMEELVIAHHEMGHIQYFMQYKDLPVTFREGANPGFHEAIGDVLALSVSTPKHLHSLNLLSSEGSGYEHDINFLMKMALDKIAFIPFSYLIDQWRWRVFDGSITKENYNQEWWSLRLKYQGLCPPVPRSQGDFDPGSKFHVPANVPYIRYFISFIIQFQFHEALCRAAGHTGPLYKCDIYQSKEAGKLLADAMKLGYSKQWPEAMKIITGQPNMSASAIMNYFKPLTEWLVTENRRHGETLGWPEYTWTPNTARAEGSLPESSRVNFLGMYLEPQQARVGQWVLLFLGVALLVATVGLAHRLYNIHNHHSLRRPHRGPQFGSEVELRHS
Procedure, shortened: (§1)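 Male conscious normotensive Sprague-Dawley rats (275-390 g) fitted the day before with femoral arterial and venous catheters under methohexital anesthesia. Three angiotensin-I challenges (300 ng/kg iv) given as baseline. Compound given iv, ia or po (12.3 mg/kg po dose in 3% cornstarch at 1 mg/mL), then AI challenges repeated at set times. Pressor response compared with the mean baseline response and expressed as % inhibition.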

[3] = target: T3, Angiotensin-converting enzyme (Rattus norvegicus); assay: Evaluation of plasma inhibition of Angiotensin I converting enzyme activity in conscious rat 2 hours after intravenous administration at a dose of 10 mg/kg; format: functional, organism-based; parameters: dose 10 mg/kg; procedure, shortened: as §1
[4] = target: T3, Angiotensin-converting enzyme (Rattus norvegicus); assay: Evaluation of plasma inhibition of Angiotensin I converting enzyme activity in conscious rat 1 hour after oral administration at a dose of 10 mg/kg; format: functional, organism-based; parameters: dose 10 mg/kg
[5] = target: T3, Angiotensin-converting enzyme (Rattus norvegicus); assay: Evaluation of plasma inhibition of Angiotensin I converting enzyme activity in conscious rat 6 hours after ia administration at a dose of 10 mg/kg; format: functional, organism-based; parameters: dose 10 mg/kg; procedure, shortened: as §1
[6] = target: T3, Angiotensin-converting enzyme (Rattus norvegicus); assay: Evaluation of plasma inhibition of Angiotensin I converting enzyme activity in conscious rat 6 hour after oral administration at a dose of 10 mg/kg; format: functional, organism-based; parameters: dose 10 mg/kg; procedure, shortened: as §1
[7] = target: T3, Angiotensin-converting enzyme (Rattus norvegicus); assay: Evaluation of plasma inhibition of Angiotensin I converting enzyme activity in conscious rat 2 hours after ia administration at a dose of 10 mg/kg; format: functional, organism-based; parameters: dose 10 mg/kg; procedure, shortened: as §1
[8] = target: T3, Angiotensin-converting enzyme (Rattus norvegicus); assay: Evaluation of plasma inhibition of Angiotensin I converting enzyme activity in conscious rat 1 hour after ia administration at a dose of 10 mg/kg; format: functional, organism-based; parameters: dose 10 mg/kg; procedure, shortened: as §1
[9] = target: T3, Angiotensin-converting enzyme (Rattus norvegicus); settings: Plasma; 10 mg/kg
[10] = target: T3, Angiotensin-converting enzyme (Rattus norvegicus); assay: Evaluation of plasma inhibition of Angiotensin I converting enzyme activity in conscious rat 4 hours after ia administration at a dose of 10 mg/kg; format: functional, organism-based; parameters: dose 10 mg/kg; procedure, shortened: as §1
[11] = target: T3, Angiotensin-converting enzyme (Rattus norvegicus); assay: Evaluation of plasma inhibition of Angiotensin I converting enzyme activity in conscious rat 2 hour after oral administration at a dose of 10 mg/kg; format: functional, organism-based; parameters: dose 10 mg/kg
[12] = target: T3, Angiotensin-converting enzyme (Rattus norvegicus); assay: Evaluation of plasma inhibition of Angiotensin I converting enzyme activity in conscious rat 4 hours after peroral administration at a dose of 12.3 mg/kg; format: functional, organism-based; parameters: dose 12.3 mg/kg; procedure, shortened: as §1
[13] = target: T3, Angiotensin-converting enzyme (Rattus norvegicus); assay: Evaluation of plasma inhibition of Angiotensin I converting enzyme activity in conscious rat 1 hour after peroral administration at a dose of 12.3 mg/kg; format: functional, organism-based; parameters: dose 12.3 mg/kg; procedure, shortened: as §1
[14] = target: T3, Angiotensin-converting enzyme (Rattus norvegicus); assay: Evaluation of plasma inhibition of Angiotensin I converting enzyme activity in conscious rat 2 hours after peroral administration at a dose of 12.3 mg/kg; format: functional, organism-based; parameters: dose 12.3 mg/kg; procedure, shortened: as §1
[15] = target: T3, Angiotensin-converting enzyme (Rattus norvegicus); assay: Evaluation of plasma inhibition of Angiotensin I converting enzyme activity in conscious rat 6 hours after peroral administration at a dose of 12.3 mg/kg; format: functional, organism-based; parameters: dose 12.3 mg/kg; procedure, shortened: as §1

## CC(C)[C@H](S)C(=O)N[C@@H](Cc1ccc(-c2ccccc2)cc1)C(=O)N[C@@H](Cc1ccc(O)cc1)C(=O)O
[1]
  IC50: 62 nM

## CC(C)[C@H](S)C(=O)NC1(C(=O)N[C@@H](Cc2ccc(O)cc2)C(=O)O)CCCCC1
[1]
  IC50: 33 nM
Neprilysin
  IC50: 8.7 nM
[2]
  inhibition: 22%
[3]
  inhibition: 10%

## O=C(O)[C@H](Cc1ccc(O)cc1)NC(=O)C1(NC(=O)C2(S)CCCC2)CCCC1
[1]
  IC50: 17 nM
Neprilysin
  IC50: 5.2 nM
[2]
  inhibition: 3%

## COc1ccc(C[C@H](NC(=O)C2(NC(=O)[C@@H](S)C(C)C)CCCC2)C(=O)O)cc1
[1]
  IC50: 19 nM
Neprilysin
  IC50: 2.2 nM

## C[C@H](CS)C(=O)N1CCC[C@H]1C(=O)O
[4]
  inhibition: 100%
[5]
  inhibition: 3%
[6]
  inhibition: 13%
[7]
  inhibition: 60%
[8]
  inhibition: 96%
[9]
  inhibition: 36%
[10]
  inhibition: 26%
[11]
  inhibition: 78%

## O=C(O)CN1C(=O)[C@@H](N[C@@H](CCc2ccccc2)C(=O)O)CCc2ccccc21
[5]
  inhibition: 7%
[7]
  inhibition: 74%
[8]
  inhibition: 100%
[10]
  inhibition: 27%

## CC(C)CC(NP(=O)(O)OC1O[C@@H](C)[C@H](O)[C@@H](O)[C@H]1O)C(=O)N[C@@H](Cc1c[nH]c2ccccc12)C(=O)O (single isomer, unassigned) [PHOSPHORAMIDON]
Neprilysin
  IC50: 26 nM

## CC(C)[C@H](S)C(=O)NC1(C(=O)N[C@@H](Cc2ccc(O)cc2)C(=O)O)CC2CCC1C2 (stereo not given in full)
[1]
  IC50: 65 nM
Neprilysin
  IC50: 15 nM

## CC(C)[C@H](S)C(=O)NC1(C(=O)N[C@@H](Cc2ccc(-c3ccccc3)cc2)C(=O)O)CCCC1
[1]
  IC50: 139 nM
Neprilysin
  IC50: 16 nM

## CC(C)[C@H](S)C(=O)NC1(C(=O)N[C@@H](Cc2c[nH]c3ccc(O)cc23)C(=O)O)CCCC1
[1]
  IC50: 13 nM
Neprilysin
  IC50: 2 nM

## CC(C)[C@H](S)C(=O)NC1(C(=O)N[C@@H](Cc2cccnc2)C(=O)O)CCCC1
[1]
  IC50: 37 nM
Neprilysin
  IC50: 3.1 nM

## CCOC(=O)[C@H](Cc1c[nH]c2ccccc12)NC(=O)C1(NC(=O)[C@@H](SC(C)=O)C(C)C)CCCC1
[12]
  inhibition: 71%
[13]
  inhibition: 83%
[14]
  inhibition: 72%
[15]
  inhibition: 64%
